Measurements published in article PMC9089800 (RSC Advances, 2018).
Where two headings read alike, the source gives them in different places.

Assays:
MCF7 = assay: MTT growth inhibition / cytotoxicity assay, MCF7; format: cell-based, human
MDA-MB-231 = assay: MTT growth inhibition / cytotoxicity assay, MDA-MB-231; format: cell-based, human
caspase 9 = assay: Western blot for apoptotic pathway; format: cell-based, human; settings: MCF7, 24 h; 30 μM of 9, 20 μM of 10
Method in brief: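 MCF7 cells exposed 24 h to DMSO vehicle or test compound. Lysed 20 min on ice in Tris pH 7.4/EDTA/NaCl/NaF/orthovanadate/0.5% Triton X-100, then cleared at 16000 × g at 4 °C. Protein quantified by Bradford; samples boiled in Laemmli buffer. SDS-PAGE, PVDF transfer, 3% milk/TBST block. Anti-caspase 9 overnight at 4 °C; HRP secondary; chemiluminescent detection.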

MCF7 cells [1] = assay: DNA fragmentation assay; format: cell-based, human; settings: MCF7, 24 h; 30 μM of 9, 20 μM of 10
MCF10A = assay: cells; format: cell-based; settings: 48 h; for IC50: Homo sapiens, MCF-10A, read-out: IC50 in μM MCF10A
MCF7 cells [2] = assay: Immunostaining; format: cell-based, human; settings: IC50 concentration, 12 hours
Method in brief: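 Cells grown overnight as a monolayer on coverslips, then exposed to test compound for 12 h. Fixed in 3.7% formaldehyde for 20 min at room temperature in the dark. Permeabilised with 0.5% Tween-20 for 30 min, then blocked with 3% BSA. Stained 1 h with anti-α-tubulin, then 1 h with Alexa Fluor 594 secondary. DNA counterstained with Hoechst; mounted in DABCO/glycerol.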

MCF7 cells [3] = assay: Cell cycle analysis by FACS; format: cell-based, human; settings: MCF7, 24 h; 30 μM of 9, 20 μM of 10
Method in brief: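 Cells seeded a day before; treated 24 h with test compound or DMSO vehicle (final DMSO <0.02%). Cells trypsinised, pelleted at 4 °C, fixed overnight at 4 °C in chilled 95% ethanol, and PBS-washed. Stained with propidium iodide plus RNase in PBS/2 mM MgCl2 for 20 min at 37 °C, then acquired by flow cytometry. Three repeats; mean sub-G1 population plotted.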

[4] = Homo sapiens, MCF7, 48 h, read-out: IC50 in μM MCF7, MTT, 48 h, 0–100 μM
[5] = read-out: IC50 in μM MCF7, MTT, 48 h, 0–100 μM

Structure (SMILES) | IC50 (MCF7; [4]) [µM] | IC50 in μM MCF7 (MCF7; MTT, 48 h, 0–100 μM) | IC50 in μM MDA-MB-231 (MDA-MB-231; 48 h, 0–100 μM) | IC50 (MCF7; [5]) [µM] | apoptotic pathway (caspase 9 immunoblot) (caspase 9) | fragmentation of genomic DNA (ladder on agarose gel) (MCF7 cells [1]) | IC50 (MCF10A) [µM] | cytotoxic effect on normal breast epithelial MCF10A cells (in words) (MCF10A; MTT) | DNA fragmentation by Hoechst staining, tubulin morphology (MCF7 cells [2]) | apoptotic (sub-G1) population (MCF7 cells [3]) | IC50 (MDA-MB-231; read-out: IC50 in μM MDA-MB-231, 48 h, 0–100 μM) [µM]
C=C1[C@@H]2[C@H]3OC(=O)C(=C)[C@@H]3CCC(=C)[C@@H]2C[C@@H]1O [Compound 2, Zaluzanin C] | > 100 | inactive | inactive |  |  |  |  |  |  |  | 
C=C1[C@@H]2[C@H]3OC(=O)[C@@H](CN[C@H](C)c4cccc5ccccc45)[C@@H]3CCC(=C)[C@@H]2C[C@@H]1OC(C)=O [Compound 9, (3R,3aS,6aR,8S,9aR,9bS)-6,9-Dimethylene-3-((((R)-1-(naphthalen-1-yl)ethyl)amino)methyl)-2-oxododecahydroazuleno[4,5-b]furan-8-yl acetate] | < 50 |  |  | 30 ± 0.7 | cleavage of caspase 9 | substantial fragmented DNA ladder | 42 ± 4.1 | potent cytotoxic effect | fragmented DNA | significantly increased the apoptotic populations | 
C=C1[C@@H]2[C@H]3OC(=O)[C@@H](CN4CCC(O)CC4)[C@@H]3CCC(=C)[C@@H]2C[C@@H]1O [Compound 14, (3R,3aS,6aR,8S,9aR,9bS)-8-Hydroxy-3-((4-hydroxypiperidin-1-yl)methyl)-6,9-di-methylenedecahydroazuleno[4,5-b]furan-2(3H)-one] | < 50 |  |  | 40 ± 2.16 |  |  | > 50 |  |  | induced apoptosis to a lesser extent | 25 ± 2.3
